Values joined by “and” are separate entries in the source; they are usually repeats but may differ in a detail not shown here. Identical values can stand only once.
Tested on: U2OS
Experiment: Multiplex assay against U2OS
Type: toxicity, cell-based
Details: human
Procedure, shortened: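 Live cells were stained at seeding with Hoechst33342, BioTracker Green Microtubule Cytoskeleton Dye, MitoTracker Red and Annexin V Alexa Fluor 680. Following compound addition, they were imaged on a CQ1 microscope at 37°C and 5% CO2 and gated by CellPathfinder machine learning into Hoechst high-intensity objects or normal cells, with normal cells split into healthy, pyknosed or fragmented nuclei and pyknosed cells into mitotic or apoptotic. Tubulin, mitochondrial-mass and membrane-permeability phenotypes are per cents of healthy-nucleus cells.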

[1] = 12 h, 1 µM, compound concentration 1 uM
[2] = 12 h, 10 µM, compound concentration 10 uM
[3] = 24 h, 1 µM, compound concentration 1 uM
[4] = 24 h, 10 µM, compound concentration 10 uM
[5] = 48 h, 1 µM, compound concentration 1 uM
[6] = 48 h, 10 µM, compound concentration 10 uM

## Cc1cc(C)c(NC(=O)C2CC3CCC2C3)c(C)c1 (stereo not given)
[1]
  Population Apoptotic (%): 35.29%
  Population Fragmented Nuclei (%): 2.08% and 2.72%
  Population Healthy Nuclei (%): 89.09% and 88.04%
  Population Hoechst High Intensity Objects (%): 0%
  Population Membrane Permeable-Phenotype (%): 1.75% and 1.23%
  Population Mitochondria Different-Phenotype (%): 0.29% and 4.94%
  Population Mitotic Cells (%): 64.71%
  Population Normal (%): 100%
  Population Pyknosed Nuclei (%): 8.83% and 9.24%
  Population Tubulin-Different-Phenotype (%): 2.04% and 0%
  Total Cell Count: 385 and 184
[2]
  Population Apoptotic (%): 50% and 36%
  Population Fragmented Nuclei (%): 2.53% and 4.4%
  Population Healthy Nuclei (%): 88.71% and 79.87%
  Population Hoechst High Intensity Objects (%): 0%
  Population Membrane Permeable-Phenotype (%): 1.56% and 2.36%
  Population Mitochondria Different-Phenotype (%): 0.26% and 8.66%
  Population Mitotic Cells (%): 50% and 64%
  Population Normal (%): 100%
  Population Pyknosed Nuclei (%): 8.76% and 15.72%
  Population Tubulin-Different-Phenotype (%): 0.52% and 1.57%
  Total Cell Count: 434 and 159
[3]
  Population Apoptotic (%): 42.86% and 36%
  Population Fragmented Nuclei (%): 2.11% and 1.27%
  Population Healthy Nuclei (%): 84.48% and 88.19%
  Population Hoechst High Intensity Objects (%): 0.19% and 0%
  Population Membrane Permeable-Phenotype (%): 1.36% and 1.91%
  Population Mitochondria Different-Phenotype (%): 0.23% and 2.39%
  Population Mitotic Cells (%): 57.14% and 64%
  Population Normal (%): 99.81% and 100%
  Population Pyknosed Nuclei (%): 13.41% and 10.55%
  Population Tubulin-Different-Phenotype (%): 0.91% and 0%
  Total Cell Count: 523 and 237
[4]
  Population Apoptotic (%): 34.38% and 46.43%
  Population Fragmented Nuclei (%): 2.9% and 2.49%
  Population Healthy Nuclei (%): 86.2% and 83.58%
  Population Hoechst High Intensity Objects (%): 0.17% and 0%
  Population Membrane Permeable-Phenotype (%): 1.19%
  Population Mitochondria Different-Phenotype (%): 0.4% and 3.57%
  Population Mitotic Cells (%): 65.62% and 53.57%
  Population Normal (%): 99.83% and 100%
  Population Pyknosed Nuclei (%): 10.9% and 13.93%
  Population Tubulin-Different-Phenotype (%): 0.79% and 2.38%
  Total Cell Count: 588 and 201
[5]
  Population Apoptotic (%): 45% and 48.57%
  Population Fragmented Nuclei (%): 2.82% and 2%
  Population Healthy Nuclei (%): 88.83% and 89.25%
  Population Hoechst High Intensity Objects (%): 0%
  Population Membrane Permeable-Phenotype (%): 2% and 1.96%
  Population Mitochondria Different-Phenotype (%): 0.12% and 3.08%
  Population Mitotic Cells (%): 55% and 51.43%
  Population Normal (%): 100%
  Population Pyknosed Nuclei (%): 8.35% and 8.75%
  Population Tubulin-Different-Phenotype (%): 1.53% and 0.28%
  Total Cell Count: 958 and 400
[6]
  Population Apoptotic (%): 38.02% and 53.12%
  Population Fragmented Nuclei (%): 3.32% and 3.75%
  Population Healthy Nuclei (%): 86.1% and 87.03%
  Population Hoechst High Intensity Objects (%): 0%
  Population Membrane Permeable-Phenotype (%): 1.52% and 2.32%
  Population Mitochondria Different-Phenotype (%): 0.1% and 3.97%
  Population Mitotic Cells (%): 61.98% and 46.88%
  Population Normal (%): 100%
  Population Pyknosed Nuclei (%): 10.58% and 9.22%
  Population Tubulin-Different-Phenotype (%): 1.22% and 1.99%

Source: ChEMBL document CHEMBL5724801, “EUbOPEN Chemogenomics Library - Multiplex” (2024)
